Results: paper PMC3776227 (Biochemical Pharmacology, 2013)

Columns and labels:
α1β2γ2S GABAA receptors = α1β2γ2S GABAA receptors (Rattus norvegicus, UniProt P62813+P63138); conditions: piperine data taken from the literature; cited from earlier work
TRPV1 channels = TRPV1 channels (Rattus norvegicus, UniProt O35433); experiment: TRPV1 activation, two-microelectrode voltage clamp, Xenopus oocytes; type: cell-based
Outline: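 Rat TRPV1 cRNA was injected into Xenopus oocytes, which were stored 24–48 h at 18 °C. Two-electrode voltage clamp was run at −60 mV. Test compound (3–300 μM) was applied by fast perfusion. Peak inward current was normalised to a preceding 300 μM control response to the parent test compound in the same cell. Hill fit; n = 3–10 cells.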

C57BL/6N mice [1] = experiment: Seizure threshold, pentylentetrazole; type: in vivo; conditions: for Seizure threshold (PTZ dose): 30 min before PTZ, control 39.4 ± 2.8
GABAA receptors = experiment: Direct activation of GABAA receptors in the absence of GABA; type: cell-based, rat; conditions: up to 300 μM, no GABA
α1β3 GABAA receptors = α1β3 GABAA receptors (Rattus norvegicus, UniProt P62813+P63079); experiment: IGABA modulation, two-microelectrode voltage clamp, Xenopus oocytes, α1β3; type: cell-based
Chain of α1β3 GABAA receptors (P62813 28-455): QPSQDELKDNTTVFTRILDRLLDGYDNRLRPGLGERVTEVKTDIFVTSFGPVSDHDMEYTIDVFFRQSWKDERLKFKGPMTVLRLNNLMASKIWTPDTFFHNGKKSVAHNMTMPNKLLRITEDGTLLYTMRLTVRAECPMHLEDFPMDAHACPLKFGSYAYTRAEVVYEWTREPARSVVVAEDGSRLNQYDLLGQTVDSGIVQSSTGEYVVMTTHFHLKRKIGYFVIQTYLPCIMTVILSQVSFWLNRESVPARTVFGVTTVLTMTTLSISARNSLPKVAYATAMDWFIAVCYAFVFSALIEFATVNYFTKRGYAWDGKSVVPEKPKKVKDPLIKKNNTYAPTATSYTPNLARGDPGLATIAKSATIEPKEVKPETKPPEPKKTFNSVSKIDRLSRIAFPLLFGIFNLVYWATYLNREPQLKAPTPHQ
Chain of α1β3 GABAA receptors (P63079 26-473): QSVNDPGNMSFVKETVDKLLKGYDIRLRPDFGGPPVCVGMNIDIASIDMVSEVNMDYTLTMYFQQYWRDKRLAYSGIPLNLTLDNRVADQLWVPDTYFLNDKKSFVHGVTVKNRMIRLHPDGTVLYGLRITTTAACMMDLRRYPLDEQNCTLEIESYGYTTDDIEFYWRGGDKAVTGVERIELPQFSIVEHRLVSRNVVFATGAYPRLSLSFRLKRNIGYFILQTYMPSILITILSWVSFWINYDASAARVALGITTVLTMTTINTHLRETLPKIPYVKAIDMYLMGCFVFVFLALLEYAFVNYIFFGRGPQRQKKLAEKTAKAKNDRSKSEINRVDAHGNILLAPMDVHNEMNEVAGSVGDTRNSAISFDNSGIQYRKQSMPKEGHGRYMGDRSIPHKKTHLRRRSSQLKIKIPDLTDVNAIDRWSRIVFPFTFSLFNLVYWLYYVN
Outline: (§1)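 Rat GABAA subunit cRNAs were injected into stage V–VI Xenopus oocytes (10–50 nl, about 300–3000 pg/nl): α1β1 at 3:1, other αβ pairs at 1:1, and γ2S-containing receptors at α:β:γ 1:1:10. Oocytes were kept 24–48 h at 18 °C in ND96 with penicillin/streptomycin. Two-electrode voltage clamp was run at −70 mV in HEPES-buffered bath (pH 7,4).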

α2β2 GABAA receptors = α2β2 GABAA receptors (Rattus norvegicus, UniProt P23576+P63138); experiment: IGABA modulation, two-microelectrode voltage clamp, Xenopus oocytes, α2β2; type: cell-based
Chain of α2β2 GABAA receptors (P23576 29-451): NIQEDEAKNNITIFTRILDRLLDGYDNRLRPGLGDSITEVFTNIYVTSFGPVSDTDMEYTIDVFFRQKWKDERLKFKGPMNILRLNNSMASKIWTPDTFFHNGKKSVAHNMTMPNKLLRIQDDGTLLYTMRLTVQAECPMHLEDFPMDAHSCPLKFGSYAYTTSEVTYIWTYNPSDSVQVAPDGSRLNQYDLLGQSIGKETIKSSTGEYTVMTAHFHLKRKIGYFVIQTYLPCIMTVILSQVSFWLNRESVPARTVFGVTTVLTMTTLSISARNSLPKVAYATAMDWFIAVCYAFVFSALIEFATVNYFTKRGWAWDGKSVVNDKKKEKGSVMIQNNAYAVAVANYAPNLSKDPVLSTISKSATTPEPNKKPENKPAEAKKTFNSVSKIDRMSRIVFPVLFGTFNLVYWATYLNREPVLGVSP
Chain of α2β2 GABAA receptors (P63138 25-474 limits assumed): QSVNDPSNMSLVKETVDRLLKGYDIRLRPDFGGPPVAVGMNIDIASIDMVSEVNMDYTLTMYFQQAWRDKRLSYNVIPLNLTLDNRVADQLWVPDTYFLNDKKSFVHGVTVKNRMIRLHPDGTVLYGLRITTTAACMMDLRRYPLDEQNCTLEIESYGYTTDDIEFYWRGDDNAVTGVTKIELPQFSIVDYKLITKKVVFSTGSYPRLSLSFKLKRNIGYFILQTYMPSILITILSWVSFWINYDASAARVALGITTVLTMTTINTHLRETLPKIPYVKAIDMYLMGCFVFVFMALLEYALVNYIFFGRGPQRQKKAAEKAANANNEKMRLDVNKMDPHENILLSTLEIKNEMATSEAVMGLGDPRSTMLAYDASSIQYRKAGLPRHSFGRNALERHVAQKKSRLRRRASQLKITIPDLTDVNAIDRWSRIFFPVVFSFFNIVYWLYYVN
Outline: as §1

C57BL/6N mice [2] = experiment: Open Field Test; type: in vivo
Outline: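 Male C57BL/6N mice (3–6 months) were dosed i.p. with test compound or vehicle (saline, 10% DMSO, 3% Tween 80, pH 7.4) 30 min before testing. Ambulation was tracked by infrared for 10 min in a 50 × 50 × 50 cm box at 150 lx, starting in the centre. Zones: border ≤8 cm from wall, centre 20 × 20 cm. ≥8 mice; ANOVA with Bonferroni.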

C57BL/6N mice [3] = experiment: Elevated Plus Maze Test; type: in vivo
Outline: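 Test compound or vehicle (saline, 10% DMSO, 3% Tween 80, pH 7.4) was injected i.p. into male C57BL/6N mice (3–6 months) 30 min before a 5-min elevated plus maze trial. The maze stood 1 m high with 30 × 5 cm arms and 20 cm closed-arm walls, lit at 180 lx. Mice started in the centre facing an open arm; scoring was automated by video. ≥9 mice; ANOVA with Bonferroni.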

α3β2 GABAA receptors [4] = target: T1, α3β2 GABAA receptors (Rattus norvegicus, UniProt P20236+P63138); experiment: IGABA modulation, two-microelectrode voltage clamp, Xenopus oocytes, α3β2; type: cell-based
T1 sequence (P20236 29-493): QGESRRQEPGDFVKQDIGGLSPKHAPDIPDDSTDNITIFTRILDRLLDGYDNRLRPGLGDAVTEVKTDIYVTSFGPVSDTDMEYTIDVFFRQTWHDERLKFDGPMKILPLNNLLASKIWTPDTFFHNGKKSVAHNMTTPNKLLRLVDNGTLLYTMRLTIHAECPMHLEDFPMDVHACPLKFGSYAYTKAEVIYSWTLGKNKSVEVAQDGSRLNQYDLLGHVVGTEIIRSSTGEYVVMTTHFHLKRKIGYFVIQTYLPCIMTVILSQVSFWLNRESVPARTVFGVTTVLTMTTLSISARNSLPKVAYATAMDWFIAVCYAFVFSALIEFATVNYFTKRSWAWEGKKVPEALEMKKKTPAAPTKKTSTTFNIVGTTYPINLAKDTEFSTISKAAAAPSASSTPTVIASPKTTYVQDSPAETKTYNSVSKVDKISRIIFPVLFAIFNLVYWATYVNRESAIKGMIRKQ
T1 sequence (P63138 25-474 limits assumed): as the sequence (P63138 25-474 limits assumed) above
Outline: as §1

α1β2 GABAA receptors = α1β2 GABAA receptors (Rattus norvegicus, UniProt P62813+P63138); experiment: IGABA modulation, two-microelectrode voltage clamp, Xenopus oocytes, α1β2; type: cell-based
Chain of α1β2 GABAA receptors (P62813 28-455): as the sequence (P62813 28-455) above
Chain of α1β2 GABAA receptors (P63138 25-474 limits assumed): as the sequence (P63138 25-474 limits assumed) above
Outline: as §1

α3β2 GABAA receptors [5] = target: T1, α3β2 GABAA receptors; experiment: Shift of the GABA concentration-response curve by 100 μM compound; type: cell-based; conditions: enhancement not significant (p > 0.05)
α5β2 GABAA receptors = α5β2 GABAA receptors (Rattus norvegicus, UniProt P19969+P63138); experiment: IGABA modulation, two-microelectrode voltage clamp, Xenopus oocytes, α5β2; type: cell-based
Chain of α5β2 GABAA receptors (P19969 26-464): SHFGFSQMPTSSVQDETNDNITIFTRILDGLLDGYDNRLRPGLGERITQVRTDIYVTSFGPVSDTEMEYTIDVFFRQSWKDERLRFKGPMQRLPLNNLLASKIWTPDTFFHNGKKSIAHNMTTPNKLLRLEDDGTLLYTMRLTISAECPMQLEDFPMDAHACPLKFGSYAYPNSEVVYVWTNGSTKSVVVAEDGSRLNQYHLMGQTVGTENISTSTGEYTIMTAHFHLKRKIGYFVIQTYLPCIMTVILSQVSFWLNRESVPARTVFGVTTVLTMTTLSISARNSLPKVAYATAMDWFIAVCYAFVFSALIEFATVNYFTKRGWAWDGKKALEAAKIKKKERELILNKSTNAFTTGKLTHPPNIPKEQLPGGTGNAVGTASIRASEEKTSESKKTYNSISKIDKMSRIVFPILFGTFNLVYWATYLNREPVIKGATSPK
Chain of α5β2 GABAA receptors (P63138 25-474 limits assumed): as the sequence (P63138 25-474 limits assumed) above
Outline: as §1

C57BL/6N mice [6] = experiment: Measurement of body temperature; type: in vivo; conditions: 3 h after injection, control 36.10 ± 0.10 °C
α1β1 GABAA receptors = α1β1 GABAA receptors (Rattus norvegicus, UniProt P15431+P62813); experiment: IGABA modulation, two-microelectrode voltage clamp, Xenopus oocytes, α1β1; type: cell-based
Chain of α1β1 GABAA receptors (P62813 28-455): as the sequence (P62813 28-455) above
Chain of α1β1 GABAA receptors (P15431 26-474): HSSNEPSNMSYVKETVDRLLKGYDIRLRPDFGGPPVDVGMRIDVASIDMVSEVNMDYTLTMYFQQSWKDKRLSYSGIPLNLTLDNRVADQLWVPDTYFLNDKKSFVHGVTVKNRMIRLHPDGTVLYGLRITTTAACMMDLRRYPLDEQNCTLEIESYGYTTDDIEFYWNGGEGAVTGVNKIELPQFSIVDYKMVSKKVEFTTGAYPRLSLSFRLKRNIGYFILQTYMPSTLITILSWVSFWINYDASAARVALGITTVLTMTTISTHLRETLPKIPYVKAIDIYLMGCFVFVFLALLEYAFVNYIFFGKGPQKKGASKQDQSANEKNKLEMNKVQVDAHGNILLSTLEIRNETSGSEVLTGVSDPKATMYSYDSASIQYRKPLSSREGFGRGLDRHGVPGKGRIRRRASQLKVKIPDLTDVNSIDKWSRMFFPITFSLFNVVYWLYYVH
Outline: as §1

[7] = read-out: Maximum stimulation of IGABA at EC3–7

Chain of TRPV1 channels (O35433 whole entry, the tested form may be a part): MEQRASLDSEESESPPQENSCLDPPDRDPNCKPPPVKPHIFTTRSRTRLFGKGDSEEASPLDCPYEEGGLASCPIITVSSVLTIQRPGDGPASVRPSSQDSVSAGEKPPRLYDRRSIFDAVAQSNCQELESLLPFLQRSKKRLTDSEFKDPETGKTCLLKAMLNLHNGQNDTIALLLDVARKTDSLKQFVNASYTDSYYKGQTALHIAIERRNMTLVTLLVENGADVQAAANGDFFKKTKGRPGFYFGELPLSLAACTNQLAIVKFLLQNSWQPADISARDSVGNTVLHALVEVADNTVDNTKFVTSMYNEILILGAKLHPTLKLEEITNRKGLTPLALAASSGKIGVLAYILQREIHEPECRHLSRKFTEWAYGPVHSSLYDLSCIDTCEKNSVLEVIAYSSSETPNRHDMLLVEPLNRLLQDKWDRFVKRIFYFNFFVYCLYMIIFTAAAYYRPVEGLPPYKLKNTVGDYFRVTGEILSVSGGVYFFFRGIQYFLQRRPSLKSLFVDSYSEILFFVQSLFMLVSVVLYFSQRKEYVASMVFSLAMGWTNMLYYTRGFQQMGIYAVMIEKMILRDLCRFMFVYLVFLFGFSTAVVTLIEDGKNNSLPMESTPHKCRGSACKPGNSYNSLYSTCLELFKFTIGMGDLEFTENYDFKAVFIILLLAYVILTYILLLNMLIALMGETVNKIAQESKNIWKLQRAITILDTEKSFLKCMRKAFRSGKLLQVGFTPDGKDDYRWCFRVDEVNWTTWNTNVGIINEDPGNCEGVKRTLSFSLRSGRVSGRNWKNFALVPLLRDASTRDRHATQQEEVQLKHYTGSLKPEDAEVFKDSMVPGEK
Chain of α1β2γ2S GABAA receptors (P62813 28-455): as the sequence (P62813 28-455) above
Chain of α1β2γ2S GABAA receptors (P63138 25-474 limits assumed): as the sequence (P63138 25-474 limits assumed) above
Chain of α1β2γ2S GABAA receptors (P18508 39-466 partner): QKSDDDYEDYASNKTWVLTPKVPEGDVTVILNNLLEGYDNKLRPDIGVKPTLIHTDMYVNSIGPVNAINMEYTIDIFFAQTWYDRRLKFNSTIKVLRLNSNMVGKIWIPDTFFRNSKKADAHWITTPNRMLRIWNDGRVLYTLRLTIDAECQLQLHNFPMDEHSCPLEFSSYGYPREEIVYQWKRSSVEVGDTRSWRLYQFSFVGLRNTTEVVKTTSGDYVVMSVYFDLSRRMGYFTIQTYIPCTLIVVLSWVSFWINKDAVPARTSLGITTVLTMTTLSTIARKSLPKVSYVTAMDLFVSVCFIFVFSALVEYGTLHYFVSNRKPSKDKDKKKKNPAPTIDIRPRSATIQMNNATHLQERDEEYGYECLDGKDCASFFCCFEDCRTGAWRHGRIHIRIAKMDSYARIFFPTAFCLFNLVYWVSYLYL

O=C(/C=C/C=C/c1ccc2c(c1)OCO2)N1CCCCC1 [Piperine, 1-piperoylpiperidine]
EC50 (α1β2γ2S GABAA receptors): 52.4 ± 9.4 µM
IGABA,max (α1β2γ2S GABAA receptors): 302 ± 27%
EC50 (TRPV1 channels): 33.3 ± 0.1 µM
Hill coefficient of TRPV1 activation (TRPV1 channels; 3–300 μM): 4.1 ± 0.1
Activation of TRPV1 receptors (inward currents) (TRPV1 channels; oocytes expressing TRPV1, up to 300 μM): induced marked inward currents
Seizure threshold (PTZ dose) (C57BL/6N mice [1]; 3 mg/kg bodyweight i.p.): 46.2 ± 5.4 mg/kg bodyweight PTZ
Seizure threshold (PTZ dose) (C57BL/6N mice [1]; 30 mg/kg bodyweight i.p.): 30.3 ± 3.4 mg/kg bodyweight PTZ
Effect on seizure threshold (C57BL/6N mice [1]; doses below 3 mg/kg bodyweight i.p.): did not affect seizure threshold
Vasodilatory effects during PTZ tail-vein infusion (C57BL/6N mice [1]; doses of 10–30 mg/kg, data not shown): observed vasodilatory effects
Activation of GABAA receptors in the absence of GABA (GABAA receptors): Neither piperine nor SCT-66 (up to 300 μM) activated GABAA receptors
EC50 (α1β3 GABAA receptors): 48.3 ± 7.3 µM
Emax (α1β3 GABAA receptors; [7]): 332 ± 64%
Hill coefficient (nH) (α1β3 GABAA receptors; α1β3, GABA EC3–7): 1.5 ± 0.3
EC50 (α2β2 GABAA receptors): 42.8 ± 17.6 µM
Emax (α2β2 GABAA receptors; [7]): 248 ± 48%
Hill coefficient (nH) (α2β2 GABAA receptors; α2β2, GABA EC3–7): 1.9 ± 0.5
Total distance travelled (OF) (C57BL/6N mice [2]; 30 mg/kg bodyweight i.p., 30 min before test, 10 min test, control 39.3 ± 1.9 m): 21.0 ± 3.7 m
Reduction of ambulation compared to control (OF) (C57BL/6N mice [2]; 30 mg/kg i.p.): approximately 50%
Doses with significant reduction of ambulation (OF) (C57BL/6N mice [2]; i.p., 30 min before test): ≥ 3 mg/kg bodyweight
Time spent in the open arms (OA) in % of total time (EPM) (C57BL/6N mice [3]; 0.1 mg/kg bodyweight i.p., vs saline-treated control): did not significantly differ
Time spent in the open arms (OA) in % of total time (EPM) (C57BL/6N mice [3]; 0.3 mg/kg bodyweight i.p., 30 min before test, control 28.6 ± 2.1%): 43.0 ± 4.2%
Effect on ambulation (EPM total distance) (C57BL/6N mice [3]; 1 mg/kg bodyweight i.p.): significantly reduced ambulation
Time spent in the open arms (OA) in % of total time (EPM) (C57BL/6N mice [3]; 1 mg/kg bodyweight i.p., 30 min before test, control 28.6 ± 2.1%): 45.7 ± 6.3%
Number of closed arm (CA) entries (EPM) (C57BL/6N mice [3]; doses ≥0.3 mg/kg bodyweight i.p.): dropped significantly
EC50 (α3β2 GABAA receptors [4]): 59.6 ± 12.3 µM
Emax (α3β2 GABAA receptors [4]; [7]): 375 ± 51%
Hill coefficient (nH) (α3β2 GABAA receptors [4]; α3β2, GABA EC3–7): 1.4 ± 0.2
EC50 (α1β2 GABAA receptors): 50 ± 7.9 µM
Emax (α1β2 GABAA receptors; [7]): 271 ± 36%
Hill coefficient (nH) (α1β2 GABAA receptors; α1β2, GABA EC3–7): 1.5 ± 0.3
IGABA,max in the presence of compound (α3β2 GABAA receptors [5]): 123 ± 3%
EC50 (α5β2 GABAA receptors): 47.5 ± 17.9 µM
Emax (α5β2 GABAA receptors; [7]): 136 ± 22%
Hill coefficient (nH) (α5β2 GABAA receptors; α5β2, GABA EC3–7): 1.7 ± 0.4
Body temperature (C57BL/6N mice [6]; 10 mg/kg bodyweight i.p.): 34.86 ± 0.29 °C
Body temperature (C57BL/6N mice [6]; 30 mg/kg bodyweight i.p.): 30.37 ± 0.84 °C
EC50 (α1β1 GABAA receptors): 57.6 ± 4.2 µM
Emax (α1β1 GABAA receptors; [7]): 171 ± 22%
Hill coefficient (nH) (α1β1 GABAA receptors; α1β1, GABA EC3–7): 1.4 ± 0.2
